This passage reports MIC, HC50 and Activity results from ChEMBL document CHEMBL4138242, “Synthesis and antibacterial evaluation of novel cationic chalcone derivatives possessing broad spectrum antibacterial activity” (Eur J Med Chem, 2018).

For one series, the system named is Salmonella enterica. The series is described as follows: Antibacterial activity against Salmonella enterica ATCC 13076 after 16 to 20 hrs by broth microdilution method. Format: functional. The essentials:
(§1)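 Broth microdilution per CLSI. Bacteria grown 4-6 h (about 10⁸ CFU/mL), then diluted to about 10⁶ CFU/mL. Medium: Mueller-Hinton broth, except Luria-Bertani broth for E. coli. Compounds in sterile water, twofold series 256-0.5 µg/mL, mixed 1:1 with inoculum, 37 °C for 16-20 h. MIC is the lowest concentration without visible growth. Duplicate wells; experiment repeated at least twice.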

Series [1] is described as follows: Hemolytic activity in sheep RBC after 1 hr. The series is classed as ADME, cell-based, Ovis aries, Erythrocyte. The following applies: sheep red blood cells (erythrocytes). The essentials:
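Sheep red blood cells (150 µL suspension) mixed with 50 µL of compound dilutions (5120-10 µg/mL), 1 h at 37 °C, then centrifuged. Supernatant read at 540 nm. Percent hemolysis calculated relative to RBC-only control (0%) and 0.1% Triton X-100 (100%).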

Series [2] has as its system Escherichia coli. Briefly: Antibacterial activity against Escherichia coli ATCC 25922 after 16 to 20 hrs by broth microdilution method. The series is classed as functional. In outline:
as §1
A general note: Dilution methods test growth across graded concentrations, often in twofold steps.

The test system of series [3] is Staphylococcus aureus. Briefly: Antibacterial activity against Staphylococcus aureus ATCC 29213 after 16 to 20 hrs by broth microdilution method. The series is classed as functional. In outline:
as §1

The next series deals with Enterococcus faecalis. The series is described as follows: Antibacterial activity against Enterococcus faecalis ATCC 29212 after 16 to 20 hrs by broth microdilution method. The series is classed as functional. In outline: as §1
The subject of series [4] is Staphylococcus aureus. The series is described as follows: Induction of cytoplasmic membrane depolarization in Staphylococcus aureus ATCC 29213 at 10 to 20 ug/ml measured every 2 mins for 12 mins by DiSC35 dye-based fluorescence assay. Format: functional, organism-based. The essentials: (§2)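 Mid-log cells (~10⁸ CFU/mL) were suspended in PBS (S. aureus) or HEPES/glucose/KCl with EDTA (E. coli). They were preloaded with DiSC3(5) for 30 min (S. aureus) or 40 min (E. coli), and baseline fluorescence was read for 8 min. Compound was added to 20 µg/mL final, and fluorescence (ex 622/em 670 nm) was read every 2 min for 12 min. Water served as control.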

The subject of series [5] is Staphylococcus aureus. The series is described as follows: Induction of inner membrane permeabilization in Staphylococcus aureus ATCC 29213 at 10 to 20 ug/ml measured every 2 mins for 12 mins by propidium iodide staining-based fluorescence assay. Format: functional, organism-based. The essentials: (§3)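 Mid-log cells (~10⁸ CFU/mL) were suspended in PBS (S. aureus) or HEPES/glucose/KCl (E. coli). They were preincubated with propidium iodide for 30 min (S. aureus) or 40 min (E. coli), and baseline fluorescence was read for 8 min. Compound was added to 20 µg/mL final, and fluorescence (ex 535/em 617 nm) was read every 2 min for 12 min.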

Series [6] deals with Escherichia coli. Briefly: Induction of cytoplasmic membrane depolarization in Escherichia coli ATCC 25922 at 10 to 20 ug/ml measured every 2 mins for 12 mins by DiSC35 dye-based fluorescence assay. The series is classed as functional, organism-based. In outline: as §2
In series [7] the test system is Escherichia coli. The series is described as follows: Induction of inner membrane permeabilization in Escherichia coli ATCC 25922 at 10 to 20 ug/ml measured every 2 mins for 12 mins by propidium iodide staining-based fluorescence assay. Format: functional, organism-based. The essentials: as §3

Structures are written as SMILES. Activity calls are given as the source filed them. The rule behind the calls is not given here.

Usually MIC stands for the lowest concentration found to suppress growth. High values mean a need for much substance, low ones inhibition by little substance. What is called HC50 is the concentration that lyses half of the red blood cells. The low end stands for more damage to red cells, the high end for less damage to red cells. As for `CCCCCCCC[N+](C)(C)CC(=O)Nc1ccc(C(=O)/C=C/c2ccccn2)cc1.[Cl-]`, the MIC against Salmonella enterica is 32 µg/mL; with Escherichia coli [2], 16 µg/mL; against Staphylococcus aureus [3], 4 µg/mL; in the series with Enterococcus faecalis, 8 µg/mL. In addition, the HC50 at 1 h in series [1] came out at 187 µg/mL.
Consider `CCCCCCCC[N+](C)(C)CC(=O)Nc1ccc(C(=O)/C=C/c2cc([N+](=O)[O-])ccc2OCC)cc1.[Cl-]`, for which the MIC against Salmonella enterica was greater than 128 µg/mL; against Escherichia coli [2], greater than 128 µg/mL; in the series on Staphylococcus aureus [3] it was 8 µg/mL; in the series on Enterococcus faecalis, 2 µg/mL. In addition, the HC50 at 1 h in series [1] is 102 µg/mL.
Take `CCCCCCCCCCCC[N+](C)(C)CC(=O)Nc1ccc(C(=O)/C=C/c2ccccc2F)cc1.[Cl-]`: the MIC is 32 µg/mL in the series with Salmonella enterica, 16 µg/mL against Escherichia coli [2], 4 µg/mL in the series with Staphylococcus aureus [3] and 8 µg/mL in the series on Enterococcus faecalis. The molecule also displayed a concentration for 50% haemolysis (HC50) at 1 h in series [1] of 293 µg/mL.
For `CCCCCCCC[N+](C)(C)CC(=O)Nc1ccc(C(=O)/C=C/c2cccc(F)c2F)cc1.[Cl-]`, the outcome in the series on Staphylococcus aureus [4], with Staphylococcus aureus [5], with Escherichia coli [6] and in the series with Escherichia coli [7] was Active. Besides, the MIC in the series with Salmonella enterica came to 8 µg/mL; in the series with Escherichia coli [2], 2 µg/mL; in the series on Staphylococcus aureus [3], 0.5 µg/mL; with Enterococcus faecalis it was 2 µg/mL. In [1], the HC50 at 1 h stood at 56 µg/mL.
Consider `CCCC[N+](C)(C)CC(=O)Nc1ccc(C(=O)/C=C/c2ccncc2)cc1.[Cl-]`, for which the MIC in the series on Salmonella enterica is greater than 128 µg/mL; against Escherichia coli [2], greater than 128 µg/mL; against Staphylococcus aureus [3] it was 128 µg/mL; against Enterococcus faecalis, 128 µg/mL. The molecule also had an HC50 at 1 h in series [1] greater than 500 µg/mL.
On to `CCCCCCCC[N+](C)(C)CC(=O)Nc1ccc(C(=O)/C=C/c2cccc(Br)n2)cc1.[Cl-]`, for which the MIC came to 32 µg/mL in the series on Salmonella enterica, 16 µg/mL with Escherichia coli [2], 4 µg/mL with Staphylococcus aureus [3] and 8 µg/mL with Enterococcus faecalis. The same molecule came in with an HC50 at 1 h in [1] of 363 µg/mL.
The matching figures for `CCCCCCCCCCCCCC[N+](C)(C)CC(=O)Nc1ccc(C(=O)/C=C/c2ccccc2F)cc1.[Cl-]`: greater than 128 µg/mL, greater than 128 µg/mL, 8 µg/mL, greater than 128 µg/mL and 192 µg/mL.
With `CCCCCCCC[N+](C)(C)CC(=O)Nc1ccc(C(=O)/C=C/c2ncccc2F)cc1.[Cl-]`, the MIC in the series with Salmonella enterica is 16 µg/mL; against Escherichia coli [2], 8 µg/mL; against Staphylococcus aureus [3], 2 µg/mL; against Enterococcus faecalis it was 8 µg/mL. This molecule had an HC50 at 1 h in series [1] of 83 µg/mL.
Regarding `CCCCCCCC[N+](C)(C)CC(=O)Nc1ccc(C(=O)/C=C/c2cccc(F)c2)cc1.[Cl-]`, the MIC in the series on Salmonella enterica was greater than 128 µg/mL; against Escherichia coli [2], greater than 128 µg/mL; with Staphylococcus aureus [3], 32 µg/mL; against Enterococcus faecalis, 64 µg/mL. In addition, the HC50 at 1 h in series [1] turned out to be 68 µg/mL.
Consider `CCCCCCCC[N+](C)(C)CC(=O)Nc1ccc(C(=O)/C=C/c2ccncc2)cc1.[Cl-]`, for which the MIC worked out at 32 µg/mL against Salmonella enterica, 16 µg/mL in the series with Escherichia coli [2], 4 µg/mL with Staphylococcus aureus [3] and 8 µg/mL in the series with Enterococcus faecalis. In series [1], this molecule registered an HC50 at 1 h of 200 µg/mL.
With `CCCC[N+](C)(C)CC(=O)Nc1ccc(C(=O)/C=C/c2cccs2)cc1.[Cl-]`, the MIC with Salmonella enterica worked out at 128 µg/mL; against Escherichia coli [2] it was 64 µg/mL; in the series on Staphylococcus aureus [3], 32 µg/mL; in the series with Enterococcus faecalis it was 32 µg/mL. For the same molecule, the HC50 at 1 h in [1] amounted to 360 µg/mL.
On to `CCCCCCCC[N+](C)(C)CC(=O)Nc1ccc(C(=O)/C=C/c2c(F)cccc2F)cc1.[Cl-]`, for which the MIC in the series with Salmonella enterica worked out at 128 µg/mL; with Escherichia coli [2], 128 µg/mL; against Staphylococcus aureus [3], 32 µg/mL; against Enterococcus faecalis, 32 µg/mL. The same molecule displayed an HC50 at 1 h in [1] of 50 µg/mL.
Consider `CCCCCCCC[N+](C)(C)CC(=O)Nc1ccc(C(=O)/C=C/c2ccc(C(C)(C)C)cc2)cc1.[Cl-]`, for which the MIC is 16 µg/mL against Salmonella enterica, 16 µg/mL in the series on Escherichia coli [2], 2 µg/mL against Staphylococcus aureus [3] and 4 µg/mL in the series with Enterococcus faecalis. The molecule also registered an HC50 at 1 h in series [1] of 284 µg/mL.
Consider `C[C@@H](O)[C@H]1C(=O)N2C(C(=O)O)=C(S[C@@H]3CN[C@H](C(=O)N(C)C)C3)[C@H](C)[C@H]12` [MEROPENEM], for which, in the series with Escherichia coli [2], the MIC is less than 0.125 µg/mL.
`CCCC[N+](C)(C)CC(=O)Nc1ccc(C(=O)/C=C/c2ccccc2F)cc1.[Cl-]`: the MIC was 128 µg/mL against Salmonella enterica, 64 µg/mL with Escherichia coli [2], 16 µg/mL against Staphylococcus aureus [3] and 16 µg/mL against Enterococcus faecalis. The HC50 at 1 h in series [1] was 262 µg/mL.
As to `CCCCCCCCCCCCCCCCCC[N+](C)(C)CC(=O)Nc1ccc(C(=O)/C=C/c2ccccc2F)cc1.[Cl-]`, the MIC against Salmonella enterica, in the series with Escherichia coli [2], with Staphylococcus aureus [3] and in the series on Enterococcus faecalis was greater than 128 µg/mL throughout. In series [1], this molecule displayed a concentration for 50% haemolysis (HC50) at 1 h of 444 µg/mL.
In the case of `CCCCCCCC[N+](C)(C)CC(=O)Nc1ccc(C(=O)/C=C/c2cccnc2)cc1.[Cl-]`, the MIC in the series on Salmonella enterica worked out at 32 µg/mL; against Escherichia coli [2], 16 µg/mL; against Staphylococcus aureus [3] it was 4 µg/mL; in the series with Enterococcus faecalis, 8 µg/mL. This molecule also yielded an HC50 at 1 h in [1] of 127 µg/mL.
Regarding `CCCCCCCC[N+](C)(C)CC(=O)Nc1cccc(C(=O)/C=C/c2cccs2)c1.[Cl-]`, the MIC against Salmonella enterica amounted to 16 µg/mL; in the series on Escherichia coli [2], 16 µg/mL; against Staphylococcus aureus [3] it was 2 µg/mL; in the series on Enterococcus faecalis it was 4 µg/mL. This molecule gave a 50% haemolytic concentration (HC50) at 1 h in series [1] of 249 µg/mL.
